Data reported in PMC5730364 (Investigative Ophthalmology & Visual Science, 2017).
Square brackets hold non-standard residues; d marks the D form. Peptide text beside a SMILES is read from it. Orn = NCCC[C@H](N)C(=O)O

Columns and labels:
[1] = test system: corneal epithelial scrape wounds; test: In vivo corneal epithelial wound healing; set-up: species or system C57BL/6 mice
In short: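 C57BL/6 mice (9–13 weeks) were anaesthetised with ketamine 100 mg/kg plus xylazine 10 mg/kg ip. A 2-mm diameter corneal epithelial scrape wound was made in the right eye with an Algerbrush. Then 5 μL of test peptide (2, 64 or 640 μg/mL) or PBS vehicle was applied topically immediately, 5 min later, and at 6, 12 and 18 h. Wounds were stained with 1.5 μL 1% sodium fluorescein every 6 h until closure (24 h), imaged, and their areas measured.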

P. aeruginosa 19660_Xen5 = test: Time-kill bactericidal activity, bioluminescence; assay type: cell-based, Pseudomonas aeruginosa; details: Fig. 2
In short: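 Luciferase-tagged strain grown from a single colony in LB at 37°C overnight with agitation, diluted 1:10 into fresh LB and grown 2 h at 37°C to mid-log. Adjusted by OD600 to 1 × 10⁷ CFU/mL and exposed to test compound at several concentrations for 0, 30, 60 and 120 min. Viable cells quantified noninvasively by bioluminescence imaging. Mean ± SE of triplicates from two independent experiments.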

S. aureus 49525_Xen36 = test: Time-kill bactericidal activity, bioluminescence; assay type: cell-based, Staphylococcus aureus; details: 30 minutes' incubation, Fig. 4
In short: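 Bioluminescent S. aureus Xen36 was grown from a single colony in LB overnight at 37°C with agitation. It was diluted 1:10 into fresh LB for 2 h at 37°C to mid-log phase and adjusted by OD600 to 1 × 10⁷ CFU/mL. Then 100 μL per well was exposed to a concentration series of test peptide for 30 min. Viable-cell luminescence was read by IVIS Lumina imaging (open filter, binning 4, f-stop 1, 30 s count). Results are mean ± SE of triplicates from two independent experiments.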

C[C@H](NC(=O)[C@H](Cc1ccccc1)NC(=O)[C@H](C)NC(=O)[C@H](Cc1ccccc1)NC(=O)[C@H](CCCN)NC(=O)[C@H](C)NC(=O)[C@H](Cc1ccccc1)NC(=O)[C@H](CCCN)NC(=O)[C@H](CCCN)NC(=O)[C@H](C)NC(=O)[C@H](Cc1ccccc1)NC(=O)[C@H](CCCN)NC(=O)[C@H](CCCN)NC(=O)[C@H](Cc1ccccc1)NC(=O)[C@H](CCCN)NC(=O)[C@H](CCCN)NC(=O)[C@H](C)NC(=O)[C@H](Cc1ccccc1)NC(=O)[C@H](CCCN)NC(=O)[C@H](CCCN)NC(=O)[C@H](C)NC(=O)[C@@H](N)Cc1ccccc1)C(=O)N[C@@H](Cc1ccccc1)C(=O)O [RP444] (H-FA[Orn][Orn]FA[Orn][Orn]F[Orn][Orn]FA[Orn][Orn]FA[Orn]FAFAF-OH)
wound closure vs vehicle ([1]; at 24 hours following topical ocular administration, 2, 64 or 640 μg/mL): No statistically significant difference in closure | effect on corneal epithelial wound healing ([1]; mice, topical 5 μL RP444 2, 64 or 640 μg/mL at 0 h, 5 minutes, 6, 12, 18 hours post wound, two independent experiments, n = 7-10 mice/group): did not affect corneal epithelial wound healing

NC[C@H]1O[C@H](O[C@H]2[C@H](O)[C@@H](O[C@H]3O[C@H](CO)[C@@H](O)[C@H](N)[C@H]3O)[C@H](N)C[C@@H]2N)[C@H](N)C[C@@H]1O [tobramycin]
bactericidal activity following 60 minutes of exposure (P. aeruginosa 19660_Xen5; 60 minutes): bactericidal effects at 60 minutes | bactericidal activity against S. aureus (S. aureus 49525_Xen36): neither tobramycin nor vancomycin exhibited any bactericidal effect

CN[C@H](CC(C)C)C(=O)N[C@H]1C(=O)N[C@@H](CC(N)=O)C(=O)N[C@H]2C(=O)N[C@H]3C(=O)N[C@H](C(=O)N[C@H](C(=O)O)c4cc(O)cc(O)c4-c4cc3ccc4O)[C@H](O)c3ccc(c(Cl)c3)Oc3cc2cc(c3O[C@@H]2O[C@H](CO)[C@@H](O)[C@H](O)[C@H]2O[C@H]2C[C@](C)(N)[C@H](O)[C@H](C)O2)Oc2ccc(cc2Cl)[C@H]1O [vancomycin]
bactericidal activity during the short incubation time period (P. aeruginosa 19660_Xen5; 2 hours): no evidence of bactericidal activity | bactericidal activity against S. aureus (S. aureus 49525_Xen36): neither tobramycin nor vancomycin exhibited any bactericidal effect
